In ChEMBL document CHEMBL4393678, “Novel Tetrahydroquinazolinamines as Selective Histamine 3 Receptor Antagonists for the Treatment of Obesity” (J Med Chem, 2019):
Calls of active or inactive are those of the source. No cut-off for these calls is given here.

Legend:
Histamine H2 receptor = Histamine H2 receptor (Homo sapiens, UniProt P25021); assay: Agonist activity at recombinant human Gs-coupled H2 receptor expressed in HEK293T cells assessed as inhibition of forskolin-stimulated cAMP accumulation at 10 uM preincubated for 10 to 15 followed by forskolin-stimulation by Glo-sensor assay relative to control; format: functional, cell-based; parameters: scale not given: the % may be the effect or the level left
In short: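 HEK293T cells were transiently co-transfected with GloSensor-22F cAMP plasmid and human H2R plasmid, then held 15–18 h at 37 °C in 5% CO2. Cells were loaded with sodium luciferin (1 mg/ml) for 90 min. Agonist mode used 10 µM compound, with luminescence read directly after 10–15 min. Screening was in triplicate, scored as ≥50% change versus control.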

[1] = biological target: Histamine H4 receptor (Homo sapiens) (UniProt Q9H3N8); assay: Antagonist activity at recombinant human Gi-coupled H4 receptor expressed in HEK293T cells assessed as reduction in histamine-induced inhibition of forskolin-stimulated cAMP accumulation at 10 uM preincubated for 10 to 15 followed by histamine addition for 10 mins and subsequent forskolin-stimulation by Glo-sensor assay; format: functional, cell-based
[2] = biological target: Histamine H1 receptor (Homo sapiens) (UniProt P35367); assay: Antagonist activity at H1R (unknown origin) expressed in HEK293 cells harboring luc2P/NFAT-RE plasmid at 10 uM after 6 to 8 hrs by luciferase reporter gene assay; format: cell-based
In short: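 NFAT-RE luciferase assay in HEK293T cells transiently co-transfected with luc2P/NFAT-RE plasmid and receptor plasmid. Cells plated in DMEM and incubated overnight at 37 °C, 5% CO₂. Compounds and reference ligands applied for 6-8 h. Luciferase read after adding Bright-Glo substrate (1 mg/ml final).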

[3] = biological target: D(2) dopamine receptor (Homo sapiens) (UniProt P14416); assay: Agonist activity at Gi-coupled D2 receptor (unknown origin) expressed in HEK293T cells assessed as inhibition of forskolin-stimulated cAMP accumulation preincubated for 10 to 15 followed by forskolin-stimulation by Glo-sensor assay; format: functional, cell-based
[4] = biological target: D(3) dopamine receptor (Homo sapiens) (UniProt P35462); assay: Agonist activity at D3 receptor (unknown origin)
[5] = Tmax in C57BL/6J mouse serum at 20 mg/kg, po by LC-MS/MS analysis; format: ADME, organism-based
In short: (§1)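 Male C57BL/6J mice (6-8 weeks, 20 ± 5 g) fasted overnight (12-16 h) got a single 20 mg/kg oral dose as 2.5 mg/mL suspension in 1% w/v gum acacia; n=5 per time point. Serum and brain (PBS homogenate 1:6 w/v) sampled up to 24 h. Parent and demethylated metabolite quantified by LC-MS/MS after liquid-liquid extraction (C18, MRM, phenacetin internal standard; linear 0.25-200 ng/mL). Two-compartment open model fit.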

[6] = Half life in C57BL/6J mouse serum at 20 mg/kg, po by LC-MS/MS analysis; format: ADME, organism-based; in short: as §1
[7] = Tmax in C57BL/6J mouse brain assessed as 4-(2-Amino-8-methyl-5,6,7,8-tetrahydroquinazolin-4-yl)phenol level at 20 mg/kg, po by LC-MS/MS analysis; format: ADME, organism-based; conditions: in vivo; in short: as §1
Mus musculus = assay: Anorexic effect in 12 hrs fasted db/db-induced obese C57BL/6J mouse model assessed as reduction in cumulative food intake at 20 mg/kg, po pretreated for 30 mins followed by food addition measured after 4 hrs in presence of H3R agonist-imitet; format: functional, organism-based
In short: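 Mice starved 12 h (8:00 am to 8:00 pm) with water available, then housed singly. Compound given orally in 5% gum acacia in normal saline; vehicle group received the same. Cumulative food intake measured over 4 h of the night phase (9:00 pm to 1:00 am), starting 30 min after dosing. Antagonism arms: imitet 5 mg/kg i.p. 30 min before compound, or α-methyl-DL-histidine 20 mg/kg i.p. 2 h before.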

[8] = Toxicity in lean C57BL/6J mouse assessed as change in body weight at 20 mg/kg, po measured after 6 weeks; format: organism-based; conditions: in vivo, 1008 h

D(2) dopamine receptor (Homo sapiens), sequence (P14416 whole entry): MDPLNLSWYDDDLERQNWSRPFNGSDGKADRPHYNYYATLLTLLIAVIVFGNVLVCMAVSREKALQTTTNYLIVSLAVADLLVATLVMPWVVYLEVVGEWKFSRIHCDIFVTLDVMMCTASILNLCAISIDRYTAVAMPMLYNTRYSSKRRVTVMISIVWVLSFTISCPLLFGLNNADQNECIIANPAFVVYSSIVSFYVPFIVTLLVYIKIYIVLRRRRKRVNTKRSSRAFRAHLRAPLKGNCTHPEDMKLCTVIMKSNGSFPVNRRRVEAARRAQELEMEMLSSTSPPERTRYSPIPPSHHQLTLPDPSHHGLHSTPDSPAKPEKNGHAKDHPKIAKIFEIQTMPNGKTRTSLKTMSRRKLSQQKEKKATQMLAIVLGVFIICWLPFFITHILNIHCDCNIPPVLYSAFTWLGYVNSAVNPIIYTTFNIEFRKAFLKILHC
D(3) dopamine receptor (Homo sapiens), sequence (P35462 whole entry): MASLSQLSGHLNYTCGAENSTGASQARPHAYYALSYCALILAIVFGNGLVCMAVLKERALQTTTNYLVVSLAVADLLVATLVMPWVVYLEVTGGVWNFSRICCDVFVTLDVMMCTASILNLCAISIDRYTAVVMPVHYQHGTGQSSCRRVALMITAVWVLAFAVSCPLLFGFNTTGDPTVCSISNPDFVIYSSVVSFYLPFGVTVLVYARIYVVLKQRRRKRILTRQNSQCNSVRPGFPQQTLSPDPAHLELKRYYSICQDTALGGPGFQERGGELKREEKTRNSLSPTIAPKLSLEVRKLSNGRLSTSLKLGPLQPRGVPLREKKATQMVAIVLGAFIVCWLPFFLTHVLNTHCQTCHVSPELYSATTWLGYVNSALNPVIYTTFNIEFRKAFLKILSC
Histamine H1 receptor (Homo sapiens), sequence (P35367 whole entry): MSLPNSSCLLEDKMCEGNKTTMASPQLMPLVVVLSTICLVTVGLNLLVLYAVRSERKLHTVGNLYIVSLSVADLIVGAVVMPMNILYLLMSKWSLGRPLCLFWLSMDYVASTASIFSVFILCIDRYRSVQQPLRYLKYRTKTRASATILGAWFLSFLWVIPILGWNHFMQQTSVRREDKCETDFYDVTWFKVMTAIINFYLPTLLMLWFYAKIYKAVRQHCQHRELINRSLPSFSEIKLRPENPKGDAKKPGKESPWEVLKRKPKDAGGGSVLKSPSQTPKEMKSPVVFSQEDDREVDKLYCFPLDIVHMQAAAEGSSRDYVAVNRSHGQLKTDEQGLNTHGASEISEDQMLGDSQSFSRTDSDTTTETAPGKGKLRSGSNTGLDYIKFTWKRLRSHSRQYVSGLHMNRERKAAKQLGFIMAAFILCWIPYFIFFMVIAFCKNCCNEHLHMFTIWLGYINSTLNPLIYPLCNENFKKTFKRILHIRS
Histamine H2 receptor, sequence (P25021 whole entry): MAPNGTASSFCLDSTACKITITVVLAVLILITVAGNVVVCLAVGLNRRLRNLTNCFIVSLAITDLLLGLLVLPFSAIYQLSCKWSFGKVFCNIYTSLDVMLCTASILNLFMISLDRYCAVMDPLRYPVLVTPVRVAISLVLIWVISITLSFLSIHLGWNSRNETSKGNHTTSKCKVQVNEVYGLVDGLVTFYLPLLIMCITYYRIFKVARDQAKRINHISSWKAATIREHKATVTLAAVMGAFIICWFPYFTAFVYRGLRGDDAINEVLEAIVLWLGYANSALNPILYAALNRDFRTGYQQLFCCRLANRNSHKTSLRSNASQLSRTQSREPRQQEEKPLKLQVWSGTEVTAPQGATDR
Histamine H4 receptor (Homo sapiens), sequence (Q9H3N8 whole entry): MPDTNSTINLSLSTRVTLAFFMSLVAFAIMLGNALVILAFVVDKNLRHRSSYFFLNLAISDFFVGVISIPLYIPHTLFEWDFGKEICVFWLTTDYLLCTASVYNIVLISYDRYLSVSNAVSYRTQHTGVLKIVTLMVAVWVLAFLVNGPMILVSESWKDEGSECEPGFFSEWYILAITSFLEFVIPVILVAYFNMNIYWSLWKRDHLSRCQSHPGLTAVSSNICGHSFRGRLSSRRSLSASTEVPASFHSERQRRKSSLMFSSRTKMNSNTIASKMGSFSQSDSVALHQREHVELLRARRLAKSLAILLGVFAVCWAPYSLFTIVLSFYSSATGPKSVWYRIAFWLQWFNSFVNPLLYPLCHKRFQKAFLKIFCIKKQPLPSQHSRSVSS

Q: With `COc1ccc(-c2nc(N)nc3c2CCCC3C)cc1` (racemic) as the molecule, how does the Activity (Histamine H2 receptor) read?
A: < 50%

Q: And the inhibition [1]?
A: inactive

Q: What about the inhibition [2] of the same molecule?
A: inactive

Q: What about the inhibition [3] of the same molecule?
A: inactive

Q: And the Activity [4]?
A: inactive

Q: What about the Tmax [5] of the same molecule?
A: 15 min

Q: What about the half-life [6] of the same molecule?
A: 114 min

Q: What about the Tmax [7] of the same molecule?
A: 30 min

Q: And the Activity (Mus musculus)?
A: inactive

Q: What about the Activity [8] of the same molecule?
A: Non-Toxic
